Assay results from paper PMC12591034 (RSC Advances, 2025).

How the values were obtained:
Format in all cases: cell-based
[1] = tested on: Hep-G2 (liver) carcinoma cells; assay: Cytotoxicity, SRB assay, Hep-G2; settings: Homo sapiens, HepG2, read-out: IC50 Cytotoxicity Hep-G2
How it was run: (§1)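 Sulforhodamine B (SRB) cytotoxicity assay on human A549 lung, Hep-G2 liver and MCF-7 breast carcinoma cells, run alongside non-cancer HEK-293A embryonic kidney cells. Results are given as mean ± SD from three independent experiments. IC50 was estimated by curve fitting.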

[2] = Cytotoxicity, SRB assay, HEK-293A; settings: human, HEK-293A embryonic kidney cells (normal cells)
[3] = tested on: A549 (lung) carcinoma cells; assay: Cytotoxicity, SRB assay, A549; settings: Homo sapiens, A549, read-out: IC50 Cytotoxicity A549
How it was run: as §1

[4] = tested on: NO production in LPS-stimulated RAW 264.7 macrophage cells; assay: Inhibition of NO production in LPS-stimulated RAW 264.7 cells; settings: Mus musculus, RAW264.7, read-out: IC50 Inhibition of NO-production
How it was run: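 RAW 264.7 murine macrophages were stimulated with LPS. NO release was measured as nitrite in the culture medium by the Griess reaction. Results are given as mean ± SD from three independent experiments. IC50 was estimated by curve fitting.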

[5] = tested on: A549, Hep-G2, and MCF-7 human cancer cell lines; assay: Cytotoxicity, SRB assay, stated across the cancer cell lines; settings: tested cell lines
How it was run: as §1

[6] = tested on: MCF-7 (breast) carcinoma cells; assay: Cytotoxicity, SRB assay, MCF-7; settings: Homo sapiens, MCF7, read-out: IC50 Cytotoxicity MCF-7
How it was run: as §1

Structure (SMILES) | IC50 [1] [µM] | IC50 [2] [µM] | IC50 [3] [µM] | IC50 [4] [µM] | cytotoxic activity in words [5] | IC50 [6] [µM]
COC(=O)c1c(C)cc(O)c(C=O)c1O [Compound 17, methyl haematommate] | 80.7 ± 3.59 | 70.7 ± 4.44 | > 100 | > 100 | weakly active | 99.3 ± 6.83
Cc1c2ccncc2c(C)c2c1[nH]c1ccccc12 [Ellipticine, reference compound] | 1.42 ± 0.08 | 1.34 ± 0.08 | 1.71 ± 0.08 | – | – | 1.54 ± 0.04
C[C@H]1C(=O)CC[C@@H]2[C@]1(C)CC[C@H]1[C@@]2(C)CC[C@@]2(C)[C@@H]3CC(C)(C)CC[C@]3(C)CC[C@]12C [Compound 5, friedelin] | > 100 | – | > 100 | > 100 | – | > 100
C[C@H]1C(=O)CC[C@@H]2[C@]1(C)CC[C@H]1[C@@]2(C)CC[C@@]2(C)[C@@H]3CC(C)(C)CC[C@]3(CO)CC[C@]12C [Compound 7, canophyllol] | 22.4 ± 1.01 | 30.1 ± 1.25 | 39.3 ± 1.29 | 79.9 ± 1.37 | – | 27.4 ± 1.19
